# Experimental data: paper PMC7668563 (International journal of molecular biology (Edmond, Okla.), 2020)
# Read-outs that look alike come from different tables or passages of the source.
# What was measured:
# [1] = biological target: T1, apo-human transferrin (apo-hTf) (Homo sapiens, UniProt P02787); experiment: Fluorescence resonance energy transfer; assay type: binding; details: for Förster critical energy transfer distance R0 / binding distance r (donor-acceptor): k^2=2/3, n=1.336, ØD=0.118; for efficiency of energy transfer E: room temperature, 1.0×10^−5 mol L^−1 each
# T1 sequence (P02787 20-698): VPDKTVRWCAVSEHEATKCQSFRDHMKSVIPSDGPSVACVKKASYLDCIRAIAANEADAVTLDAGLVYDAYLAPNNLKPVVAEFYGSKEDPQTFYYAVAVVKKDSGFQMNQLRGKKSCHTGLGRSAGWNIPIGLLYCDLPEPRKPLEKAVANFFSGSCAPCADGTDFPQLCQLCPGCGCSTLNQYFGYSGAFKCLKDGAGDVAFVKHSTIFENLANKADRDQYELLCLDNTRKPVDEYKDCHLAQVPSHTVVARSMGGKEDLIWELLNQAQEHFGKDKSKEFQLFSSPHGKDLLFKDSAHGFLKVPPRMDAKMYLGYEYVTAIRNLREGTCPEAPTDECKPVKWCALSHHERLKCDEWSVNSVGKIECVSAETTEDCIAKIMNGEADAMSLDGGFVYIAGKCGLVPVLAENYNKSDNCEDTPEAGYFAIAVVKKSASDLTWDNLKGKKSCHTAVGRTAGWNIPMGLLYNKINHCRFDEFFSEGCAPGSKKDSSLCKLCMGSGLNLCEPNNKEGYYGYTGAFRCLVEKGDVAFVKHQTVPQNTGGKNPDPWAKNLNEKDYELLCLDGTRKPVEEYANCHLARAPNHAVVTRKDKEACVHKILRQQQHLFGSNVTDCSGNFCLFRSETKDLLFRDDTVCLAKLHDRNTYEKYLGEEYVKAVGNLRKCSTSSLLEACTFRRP
# Summary of the method: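 Emission spectrum of 1.0×10−5 mol L−1 apo-hTf and absorption spectrum of 1.0×10−5 mol L−1 test compound were recorded in 20 mM Tris-HCl pH 7.4 at room temperature, 260–450 nm, and their spectral overlap determined. E was calculated from apo-hTf fluorescence without and with equimolar test compound. R0 and donor–acceptor distance r came from Förster equations.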
# [2] = test system: human colorectal adenocarcinoma cell line, HT-29; details: cited from earlier work
# [3] = test system: human breast adenocarcinoma cell line, MCF-7; details: cited from earlier work
# [4] = biological target: T1, apo-human transferrin (apo-hTf); experiment: Thermodynamic parameters of apo-hTf complex formation; assay type: binding; details: for ∆H° / ∆S°: pH 7.4, from Ksv at 296-317 K
# Summary of the method: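 Ksv values were obtained from apo-hTf fluorescence quenching at pH 7.4 at 296, 303, 310 and 317 K. ΔH°, ΔS° and ΔG° were derived from linear regression of ln(Ksv) vs 1/T (Van't Hoff equation).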
# [5] = biological target: T1, apo-human transferrin (apo-hTf); experiment: Far-UV circular dichroism titration of apo-hTf, secondary structure content
# Summary of the method: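 Apo-hTf (4.0×10−7 mol L−1) in 2 mM Tris-HCl pH 7.4 was titrated with a 1.0×10−3 mol L−1 stock of test compound in Tris-HCl/2% DMSO, to final 0–2.4×10−6 mol L−1. Far-UV CD was recorded from 190–250 nm under nitrogen in a 1.0 cm cell: six scans at 100 nm/min. Baseline was buffer ± DMSO at room temperature. α-Helix was derived from MRE at 208 nm; β-sheet and random coil by the CD-RRG method.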
# [6] = biological target: T1, apo-human transferrin (apo-hTf); experiment: Fluorescence quenching of apo-hTf; assay type: binding; details: for biomolecular quenching rate constant kq: kq=Ksv/τ0; for Stern-Volmer quenching constant Ksv / number of binding sites n: pH 7.4; for quenching association constant Ka: pH 7.4, modified Stern-Volmer
# Summary of the method: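 Intrinsic fluorescence of apo-hTf in Tris-HCl pH 7.4 was titrated with test compound (Tris-HCl/2% DMSO). Conditions: excitation 280 nm, emission 290–500 nm, slits 10/5 nm, 1.0 cm quartz cell, at 296, 303, 310 and 317 K, triplicate titrations. Intensities were corrected for inner filter effect using absorbances at excitation and emission wavelengths. Ksv came from Stern-Volmer plots of F0/F vs [Q]; kq = Ksv/τ0 (τ0 ~1.0×10−8); Ka and n came from the modified Stern-Volmer equation.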
# [7] = biological target: T1, apo-human transferrin (apo-hTf); experiment: UV-Vis absorbance titration of apo-hTf; assay type: binding; details: for Ka at 280 nm: absorbance at 280 nm; for Association constants, Ka, 280 nm: absorbance of apo-hTf at 280 nm
structure (smiles),measurement,setting,value
[Cl-].[Cl-].[Mo+4].c1cc[cH-]c1.c1cc[cH-]c1 [Cp2MoCl2],Förster critical energy transfer distance R0,[1],3.38 nm
same,binding distance r (donor-acceptor),[1],4.44 nm
same,efficiency of energy transfer E,[1],0.162
same,IC50,"[2]; read-out: IC50 (±SD), HT-29, ref 21",2600 µM
same,"IC50 (±SD), MCF-7",[3],proliferative activity
same,"IC50 (±SD), MCF-7",[3]; listed as Cp^2MoCl^2,"Proliferative[21],[68]"
same,∆G°,[4]; 296 K,-4.293 kcal/mol
same,∆G°,[4]; 303 K,-4.46 kcal/mol
same,∆G°,[4]; 310 K,-4.625 kcal/mol
same,∆G°,[4]; 317 K,-4.792 kcal/mol
same,∆H°,[4],2.768 kcal/mol
same,∆S°,[4],99.78 J/mol K
same,other secondary structure content of apo-hTf,[5]; compound concentration 0.4 (M),19.3%
same,random coil content of apo-hTf,[5]; compound concentration 0.4 (M),33.9%
same,α-helix content of apo-hTf,[5]; compound concentration 0.4 (M),28.7%
same,β-sheet content of apo-hTf,[5]; compound concentration 0.4 (M),18.1%
same,other secondary structure content of apo-hTf,[5]; compound concentration 0.8 (M),19.4%
same,random coil content of apo-hTf,[5]; compound concentration 0.8 (M),34%
same,α-helix content of apo-hTf,[5]; compound concentration 0.8 (M),28.3%
same,β-sheet content of apo-hTf,[5]; compound concentration 0.8 (M),18.3%
same,other secondary structure content of apo-hTf,[5]; compound concentration 1.2 (M),19.9%
same,random coil content of apo-hTf,[5]; compound concentration 1.2 (M),34.1%
same,α-helix content of apo-hTf,[5]; compound concentration 1.2 (M),27.6%
same,β-sheet content of apo-hTf,[5]; compound concentration 1.2 (M),18.4%
same,other secondary structure content of apo-hTf,[5]; compound concentration 1.6 (M),20%
same,random coil content of apo-hTf,[5]; compound concentration 1.6 (M),34.3%
same,α-helix content of apo-hTf,[5]; compound concentration 1.6 (M),27.1%
same,β-sheet content of apo-hTf,[5]; compound concentration 1.6 (M),18.6%
same,other secondary structure content of apo-hTf,[5]; compound concentration 2 (M),20.1%
same,random coil content of apo-hTf,[5]; compound concentration 2 (M),34.5%
same,α-helix content of apo-hTf,[5]; compound concentration 2 (M),26.5%
same,β-sheet content of apo-hTf,[5]; compound concentration 2 (M),18.9%
same,other secondary structure content of apo-hTf,[5]; compound concentration 2.4 (M),20.2%
same,random coil content of apo-hTf,[5]; compound concentration 2.4 (M),34.7%
same,α-helix content of apo-hTf,[5]; compound concentration 2.4 (M),25.8%
same,β-sheet content of apo-hTf,[5]; compound concentration 2.4 (M),19.3%
same,biomolecular quenching rate constant kq,[6]; 296 K,1.51e+11 M⁻¹ s⁻¹
same,Stern-Volmer quenching constant Ksv,[6]; 296 K,1510 M⁻¹
same,number of binding sites n,[6]; 296 K,1.26
same,quenching association constant Ka,[6]; 296 K,19300 M⁻¹
same,biomolecular quenching rate constant kq,[6]; 303 K,1.59e+11 M⁻¹ s⁻¹
same,Stern-Volmer quenching constant Ksv,[6]; 303 K,1590 M⁻¹
same,number of binding sites n,[6]; 303 K,1.23
same,quenching association constant Ka,[6]; 303 K,15800 M⁻¹
same,biomolecular quenching rate constant kq,[6]; 310 K,1.81e+11 M⁻¹ s⁻¹
same,Stern-Volmer quenching constant Ksv,[6]; 310 K,1810 M⁻¹
same,number of binding sites n,[6]; 310 K,1.19
same,quenching association constant Ka,[6]; 310 K,12100 M⁻¹
same,biomolecular quenching rate constant kq,[6]; 317 K,2.05e+11 M⁻¹ s⁻¹
same,Stern-Volmer quenching constant Ksv,[6]; 317 K,2050 M⁻¹
same,number of binding sites n,[6]; 317 K,1.16
same,quenching association constant Ka,[6]; 317 K,9500 M⁻¹
same,Ka at 280 nm,[7],3060 M⁻¹
same,Ka at 361 nm,[7]; absorbance at 361 nm,3090 M⁻¹
same,"Association constants, Ka, 280 nm",[7]; pH 7.4,3.06 10^3 M^−1
same,"Association constants, Ka, 361 nm","[7]; absorbance of apo-hTf at 361 nm, pH 7.4",3.09 10^3 M^−1
"N.N.[Cl][Pt][Cl] [(NH3)2Pt(II)Cl2, cis-diamminedichloroplatinum (II), reference compound]",Förster critical energy transfer distance R0,[1],7.4 nm
same,binding distance r (donor-acceptor),[1],10.35 nm
same,efficiency of energy transfer E,[1],0.118
same,IC50,"[2]; read-out: IC50 (±SD), HT-29, ref 77",66 µM
same,IC50,"[2]; read-out: IC50 (±SD), HT-29, ref 84",23 µM
same,IC50,"[2]; read-out: IC50 (±SD), HT-29, ref 85",76 µM
same,IC50,"[3]; read-out: IC50 (±SD), MCF-7, ref 83",2 µM
same,IC50,"[3]; read-out: IC50 (±SD), MCF-7, ref 84",4.6 µM
same,∆G°,[4]; 296 K,-4.226 kcal/mol
same,∆G°,[4]; 303 K,-4.233 kcal/mol
same,∆G°,[4]; 310 K,-4.242 kcal/mol
same,∆G°,[4]; 317 K,-4.252 kcal/mol
same,∆H°,[4],-3.86 kcal/mol
same,∆S°,[4],5.17 J/mol K
same,other secondary structure content of apo-hTf,[5]; compound concentration 0.4 (M),19.1%
same,random coil content of apo-hTf,[5]; compound concentration 0.4 (M),33.9%
same,α-helix content of apo-hTf,[5]; compound concentration 0.4 (M),28.9%
same,β-sheet content of apo-hTf,[5]; compound concentration 0.4 (M),18.1%
same,other secondary structure content of apo-hTf,[5]; compound concentration 0.8 (M),19.2%
same,random coil content of apo-hTf,[5]; compound concentration 0.8 (M),33.9%
same,α-helix content of apo-hTf,[5]; compound concentration 0.8 (M),28.7%
same,β-sheet content of apo-hTf,[5]; compound concentration 0.8 (M),18.2%
same,other secondary structure content of apo-hTf,[5]; compound concentration 1.2 (M),19.2%
same,random coil content of apo-hTf,[5]; compound concentration 1.2 (M),34%
same,α-helix content of apo-hTf,[5]; compound concentration 1.2 (M),28.5%
same,β-sheet content of apo-hTf,[5]; compound concentration 1.2 (M),18.3%
same,other secondary structure content of apo-hTf,[5]; compound concentration 1.6 (M),19.3%
same,random coil content of apo-hTf,[5]; compound concentration 1.6 (M),34%
same,α-helix content of apo-hTf,[5]; compound concentration 1.6 (M),28.3%
same,β-sheet content of apo-hTf,[5]; compound concentration 1.6 (M),18.4%
same,other secondary structure content of apo-hTf,[5]; compound concentration 2 (M),19.3%
same,random coil content of apo-hTf,[5]; compound concentration 2 (M),34.1%
same,α-helix content of apo-hTf,[5]; compound concentration 2 (M),28.1%
same,β-sheet content of apo-hTf,[5]; compound concentration 2 (M),18.5%
same,other secondary structure content of apo-hTf,[5]; compound concentration 2.4 (M),19.3%
same,random coil content of apo-hTf,[5]; compound concentration 2.4 (M),34.1%
same,α-helix content of apo-hTf,[5]; compound concentration 2.4 (M),28%
same,β-sheet content of apo-hTf,[5]; compound concentration 2.4 (M),18.6%
same,biomolecular quenching rate constant kq,[6]; 296 K,1.35e+11 M⁻¹ s⁻¹
same,Stern-Volmer quenching constant Ksv,[6]; 296 K,1350 M⁻¹
same,number of binding sites n,[6]; 296 K,0.97
same,quenching association constant Ka,[6]; 296 K,1100 M⁻¹
same,biomolecular quenching rate constant kq,[6]; 303 K,1.1e+11 M⁻¹ s⁻¹
same,Stern-Volmer quenching constant Ksv,[6]; 303 K,1100 M⁻¹
same,number of binding sites n,[6]; 303 K,1.01
same,quenching association constant Ka,[6]; 303 K,1200 M⁻¹
same,biomolecular quenching rate constant kq,[6]; 310 K,9.8e+10 M⁻¹ s⁻¹
same,Stern-Volmer quenching constant Ksv,[6]; 310 K,980 M⁻¹
same,number of binding sites n,[6]; 310 K,1.04
same,quenching association constant Ka,[6]; 310 K,1400 M⁻¹
same,biomolecular quenching rate constant kq,[6]; 317 K,8.6e+10 M⁻¹ s⁻¹
same,Stern-Volmer quenching constant Ksv,[6]; 317 K,860 M⁻¹
same,number of binding sites n,[6]; 317 K,1.07
same,quenching association constant Ka,[6]; 317 K,1600 M⁻¹
same,Ka at 280 nm,[7],740 M⁻¹
same,"Association constants, Ka, 280 nm",[7]; pH 7.4,0.74 10^3 M^−1
